From ChEMBL document CHEMBL3286304, “Cytotoxicity and DNA binding property of the dimers of triphenylethylene-coumarin hybrid with one amino side chain” (Bioorg Med Chem Lett, 2014)
pIC50: −log10 of the molar value. Active and inactive are the calls of the source. The calls are words filed in the database; no cut-off is given here.

Key:
[1] = tested on: MCF7; test: Antiproliferative activity against human MCF7 cells after 48 hrs by MTT assay; format: functional, cell-based; conditions: MCF7, 48 h
[2] = tested on: Calf thymus DNA; test: Binding affinity to calf thymus DNA assessed as DNA intercalation at 20 uM at pH 7.4 after 10 mins by circular dichroism analysis; format: nucleic-acid assay; conditions: Bos taurus
Summary of the method: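 CD spectra of Ct-DNA (5.0 × 10^-5 M) alone and with dimer at 2.0 × 10^-5 M in 10 mM phosphate buffer pH 7.4, 50 mM NaCl, 2% DMSO, 25 °C.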

[3] = tested on: A549; test: Antiproliferative activity against human A549 cells after 48 hrs by MTT assay; format: functional, cell-based; conditions: A549, 48 h
[4] = tested on: Calf thymus DNA; test: Binding affinity to calf thymus DNA assessed as hypsochromic shift at 50 uM at 25 degC at pH 7.4 after 10 mins by UV-vis spectrophotometry; format: nucleic-acid assay; conditions: Bos taurus
Summary of the method: (§1)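 Ct-DNA titrated (0–180 µM for some dimers, 0–160 µM for others) into dimer at 5.0 × 10^-5 M in 10 mM phosphate buffer pH 7.4, 50 mM NaCl, 2% DMSO, 25 °C; UV–vis absorption followed at λmax; binding constant K by double inverse method.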

[5] = tested on: Calf thymus DNA; test: Binding affinity to calf thymus DNA assessed as hyperchromicity at 50 uM at 25 degC at pH 7.4 after 10 mins by UV-vis spectrophotometry; format: nucleic-acid assay; conditions: Bos taurus; summary of the method: as §1
[6] = tested on: Calf thymus DNA; test: Binding affinity to calf thymus DNA at 25 degC at pH 7.4 after 10 mins by UV-vis spectrophotometry; format: nucleic-acid assay; conditions: Bos taurus; summary of the method: as §1
[7] = Cytotoxicity against mouse skull osteoblasts at 10 uM after 48 hrs by MTT assay; format: cell-based; conditions: osteoblast
[8] = Cytotoxicity against mouse skull osteoblasts at 1 uM after 48 hrs by MTT assay; format: cell-based; conditions: osteoblast
[9] = Cytotoxicity against mouse skull osteoblasts at 100 uM after 48 hrs by MTT assay; format: cell-based; conditions: osteoblast
[10] = tested on: HeLa; test: Antiproliferative activity against human HeLa cells after 48 hrs by MTT assay; format: functional, cell-based
[11] = Cytotoxicity against mouse skull osteoblasts at 40 uM after 48 hrs by MTT assay; format: cell-based; conditions: osteoblast
[12] = Cytotoxicity against mouse skull osteoblasts at 20 uM after 48 hrs by MTT assay; format: cell-based; conditions: osteoblast
[13] = tested on: K562; test: Antiproliferative activity against human K562 cells after 48 hrs by MTT assay; format: functional, cell-based; conditions: K562, 48 h
[14] = tested on: Calf thymus DNA; test: Binding affinity to calf thymus DNA at 25 degC at pH 7.4 after 10 mins by Stern-Volmer plot analysis; format: nucleic-acid assay; conditions: Bos taurus
Summary of the method: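 Dimer (5.0 × 10^-5 M) titrated with Ct-DNA 0–180 µM in 10 mM phosphate pH 7.4, 50 mM NaCl, 2% DMSO, 25 °C; fluorescence emission near 465 nm, excitation 330–345 nm by compound, slits 5.0 nm; F/F0 versus DNA concentration, Stern–Volmer fitting gives binding constant.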

[15] = tested on: Calf thymus DNA; test: Binding affinity to calf thymus DNA assessed as change in melting temperature at 5 uM after 10 mins by thermal denaturation assay; format: nucleic-acid assay; conditions: Bos taurus
Summary of the method: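 Melting curves of Ct-DNA (5.0 × 10^-5 M) with or without dimer at 5.0 × 10^-6 M in 1 mM phosphate buffer pH 7.4, 5 mM NaCl, 2% DMSO; heated over roughly 55–85 °C; ΔTm taken relative to DNA alone.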

Row | Compound | pIC50 [1] | Activity [2] | pIC50 [3] | Activity [4] | Activity [5] | Kb [6] | pIC50 [10] | pIC50 [13] | Kb [14] | ΔTm [15] | Activity [7] | Activity [8] | Activity [9] | Activity [11] | Activity [12]
1 | Nc1ccc(-c2c(-c3ccc(OCCN4CCCC4)cc3)c3ccccc3oc2=O)cc1 | 4.34 | – | < 4.30 | – | – | – | < 4.30 | < 4.30 | – | – | – | – | – | – | –
2 | O=C(CCCCCCCCC(=O)Nc1ccc(-c2c(-c3ccc(OCCN4CCCCC4)cc3)c3ccccc3oc2=O)cc1)Nc1ccc(-c2c(-c3ccc(OCCN4CCCCC4)cc3)c3ccccc3oc2=O)cc1 | < 4.30 | Active | < 4.30 | 1.5 nm | 35% | 5.3 ×10⁴ /M | < 4.30 | < 4.30 | 2.1 ×10⁴ /M | 2.5 °C | – | – | – | – | –
3 | O=C(CCCCC(=O)Nc1ccc(-c2c(-c3ccc(OCCN4CCCCC4)cc3)c3ccccc3oc2=O)cc1)Nc1ccc(-c2c(-c3ccc(OCCN4CCCCC4)cc3)c3ccccc3oc2=O)cc1 | 4.45 | Active | 4.57 | 1.5 nm | 40% | 1.5 ×10⁵ /M | 4.46 | 4.62 | 3.8 ×10⁵ /M | 5.1 °C | – | – | – | – | –
4 | O=C(Nc1ccc(-c2c(-c3ccc(OCCN4CCCCC4)cc3)c3ccccc3oc2=O)cc1)c1cccc(C(=O)Nc2ccc(-c3c(-c4ccc(OCCN5CCCCC5)cc4)c4ccccc4oc3=O)cc2)c1 | < 4.30 | Active | < 4.30 | 0.5 nm | 32% | 4.8 ×10⁴ /M | < 4.30 | < 4.30 | 1.3 ×10⁴ /M | 2 °C | – | – | – | – | –
5 | O=C(CCCCC(=O)Nc1ccc(-c2c(-c3ccc(OCCN4CCCC4)cc3)c3ccccc3oc2=O)cc1)Nc1ccc(-c2c(-c3ccc(OCCN4CCCC4)cc3)c3ccccc3oc2=O)cc1 | 4.43 | – | 4.65 | – | – | – | 4.44 | 4.55 | – | – | – | – | – | – | –
6 | Nc1ccc(-c2c(-c3ccc(OCCN4CCCCC4)cc3)c3ccccc3oc2=O)cc1 | 4.36 | – | < 4.30 | – | – | – | < 4.30 | < 4.30 | – | – | – | – | – | – | –
7 | O=C(Nc1ccc(-c2c(-c3ccc(OCCN4CCCC4)cc3)c3ccccc3oc2=O)cc1)c1cccc(C(=O)Nc2ccc(-c3c(-c4ccc(OCCN5CCCC5)cc4)c4ccccc4oc3=O)cc2)c1 | 4.53 | – | 4.82 | – | – | – | 4.51 | 4.82 | – | – | – | – | – | – | –

More lines, in order of rising pIC50 [1], values ahead:

Row | pIC50 [1] | Activity [2] | pIC50 [3] | Activity [4] | Activity [5] | Kb [6] | pIC50 [10] | pIC50 [13] | Kb [14] | ΔTm [15] | Compound | Activity [7] | Activity [8] | Activity [9] | Activity [11] | Activity [12]
8 | 4.44 | – | 4.77 | – | – | – | 4.37 | 4.72 | – | – | O=C(CCCCCCCCC(=O)Nc1ccc(-c2c(-c3ccc(OCCN4CCCC4)cc3)c3ccccc3oc2=O)cc1)Nc1ccc(-c2c(-c3ccc(OCCN4CCCC4)cc3)c3ccccc3oc2=O)cc1 | – | – | – | – | –
9 | 5.07 | Active | 5.07 | 2 nm | 47% | 4.5 ×10⁵ /M | 5.11 | 6.01 | 6.9 ×10⁵ /M | 6 °C | O=C(CC(=O)Nc1ccc(-c2c(-c3ccc(OCCN4CCCCC4)cc3)c3ccccc3oc2=O)cc1)Nc1ccc(-c2c(-c3ccc(OCCN4CCCCC4)cc3)c3ccccc3oc2=O)cc1 | 0.3% | -8.4% | 36.2% | 20.1% | 0.6%
10 | 5.45 | – | 5.11 | – | – | – | 5.19 | 5.49 | – | – | O=C(CC(=O)Nc1ccc(-c2c(-c3ccc(OCCN4CCCC4)cc3)c3ccccc3oc2=O)cc1)Nc1ccc(-c2c(-c3ccc(OCCN4CCCC4)cc3)c3ccccc3oc2=O)cc1 | -1.3% | -10.4% | 27.4% | 14.5% | 0.8%
